Measured values published in ChEMBL document CHEMBL3414472, “Synthesis, SAR, and series evolution of novel oxadiazole-containing 5-lipoxygenase activating protein inhibitors: discovery of 2-[4-(3-{(r)-1-[4-(2-amino-pyrimidin-5-yl)-phenyl]-1-cyclopropyl-ethyl}-[1,2,4]oxadiazol-5-yl)-pyrazol-1-yl]-N,N-dimethyl-acetamide (BI 665915)” (J Med Chem, 2015).
≈ marks a conversion by molar mass, not a printed value.

Legend:
[1] = target: T1, Arachidonate 5-lipoxygenase-activating protein (Mus musculus, UniProt P30355); test: Inhibition of FLAP in calcimycin-stimulated mouse whole blood assessed as inhibition of LTB4 synthesis preincubated for 15 mins followed by calcimycin stimulation measured after 30 mins
T1 sequence (P30355 whole entry): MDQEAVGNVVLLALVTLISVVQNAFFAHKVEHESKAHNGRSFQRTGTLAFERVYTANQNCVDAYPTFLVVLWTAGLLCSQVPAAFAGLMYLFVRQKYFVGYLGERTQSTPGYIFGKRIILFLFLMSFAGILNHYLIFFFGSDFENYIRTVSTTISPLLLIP
Procedure, shortened: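 Mouse whole blood run by the same protocol as the human whole blood LTB4 assay (compound 15 min at 37 °C, 100 µM final calcimycin 30 min, HTRF LTB4 read-out). Geometric mean (n ≥ 3) of duplicate 8-point curves.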

Cytochrome P450 2D6 [2] = target: T2, Cytochrome P450 2D6 (Homo sapiens, UniProt P10635); test: Inhibition of CYP2D6 in human liver microsomes using dextromethorphan as substrate preincubated for 10 mins followed by NADPH addition measured after 6 mins; type: ADME
Procedure, shortened: (§1)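 Human liver microsomes (0.05 mg/mL protein) with cocktail substrates: 4 µM diclofenac (2C9), 3 µM dextromethorphan (2D6), 2.5 µM midazolam (3A4). Compound in 0.1 M potassium phosphate pH 7.4 preincubated 10 min at 37 °C; NADPH added, reaction 6 min at 37 °C.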

[3] = target: T3, Arachidonate 5-lipoxygenase-activating protein (Homo sapiens, UniProt P20292); test: Displacement of [125I]-L-691831 from human FLAP expressed in insect SF9 cell membranes after 2 hrs by Topcount analysis
T3 sequence (P20292 whole entry): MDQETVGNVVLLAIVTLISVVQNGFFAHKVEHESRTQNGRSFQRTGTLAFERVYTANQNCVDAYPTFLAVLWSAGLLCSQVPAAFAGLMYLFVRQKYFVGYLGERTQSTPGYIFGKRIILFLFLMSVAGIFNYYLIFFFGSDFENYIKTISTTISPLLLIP

Cytochrome P450 3A4 [4] = target: T4, Cytochrome P450 3A4 (Homo sapiens, UniProt P08684); test: Inhibition of CYP3A4 in human liver microsomes using midazolam as substrate preincubated for 10 mins followed by NADPH addition measured after 6 mins; type: ADME; procedure, shortened: as §1
hERG (KCNH2) = hERG (KCNH2) (Homo sapiens, UniProt Q12809); test: Inhibition of human ERG expressed in HEK293 cells assessed as change in tail current at 11 uM by manual patch clamp assay relative to control; type: cell-based; conditions: HEK293 cells that express hERG
Procedure, shortened: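 Whole-cell manual patch clamp on HEK293 cells stably expressing human ERG, at room temperature (20-22 °C) in a perfusion chamber. Change in hERG tail current amplitude during the hyperpolarizing step measured with escalating compound concentrations.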

[5] = target: T3, Arachidonate 5-lipoxygenase-activating protein; test: Inhibition of FLAP in calcimycin-stimulated human whole blood assessed as inhibition of LTB4 synthesis preincubated for 15 mins followed by calcimycin stimulation measured after 30 mins
Procedure, shortened: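 Heparinized human volunteer blood preincubated with compound 15 min at 37 °C, 5 % CO2; calcimycin 100 µM final, 30 min at 37 °C; spun 2000 rpm 5 min at 4 °C. Supernatant LTB4 measured by HTRF competition (LTB4-XL665 plus anti-LTB4 cryptate, 2 h room temperature). Geometric mean (n ≥ 3) of duplicate 10-point curves.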

[6] = Aqueous equilibrium solubility of the compound in crystalline form in citric acid/disodium phosphate buffer at pH 6.8 after 24 hrs of rotation by HPLC analysis; type: physicochemical
Procedure, shortened: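 Saturated solution of crystalline material in citric acid/disodium phosphate buffer pH 6.8 rotated 24 h; after centrifugation and filtration, dissolved concentration measured by HPLC.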

[7] = Metabolic stability in human liver microsomes at 1 uM preincubated for 10 mins followed by NADPH addition measured over 60 mins by LC/MS analysis relative to hepatic blood flow; type: ADME; conditions: read-out: Stability
Procedure, shortened: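 Human liver microsomes (1 mg/mL protein) with test compound at 1 µM, preincubated 10 min at 37 °C before adding NADPH. Remaining compound followed over a 0–60 min time course, as duplicate 8-timepoint curves. The slope of ln(% remaining) against time gives clearance, expressed as percent of hepatic blood flow.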

Cytochrome P450 2C9 [8] = target: T5, Cytochrome P450 2C9 (Homo sapiens, UniProt P11712); test: Inhibition of CYP2C9 in human liver microsomes using dichlofenac as substrate preincubated for 10 mins followed by NADPH addition measured after 6 mins; type: ADME; procedure, shortened: as §1
Cytochrome P450 2D6 [9] = target: T2, Cytochrome P450 2D6; test: Inhibition of CYP2D6 in human liver microsomes using dextromethorphan as substrate at 30 uM preincubated for 10 mins followed by NADPH addition measured after 6 mins; type: ADME; conditions: 0.1 h
Cytochrome P450 2C9 [10] = target: T5, Cytochrome P450 2C9; test: Inhibition of CYP2C9 in human liver microsomes using dichlofenac as substrate at 30 uM preincubated for 10 mins followed by NADPH addition measured after 6 mins; type: ADME; conditions: 0.1 h
Cytochrome P450 3A4 [11] = target: T4, Cytochrome P450 3A4; test: Inhibition of CYP3A4 in human liver microsomes using midazolam as substrate at 30 uM preincubated for 10 mins followed by NADPH addition measured after 6 mins; type: ADME; conditions: 0.1 h

Sequence of hERG (KCNH2) (Q12809 whole entry, the tested form may be a part): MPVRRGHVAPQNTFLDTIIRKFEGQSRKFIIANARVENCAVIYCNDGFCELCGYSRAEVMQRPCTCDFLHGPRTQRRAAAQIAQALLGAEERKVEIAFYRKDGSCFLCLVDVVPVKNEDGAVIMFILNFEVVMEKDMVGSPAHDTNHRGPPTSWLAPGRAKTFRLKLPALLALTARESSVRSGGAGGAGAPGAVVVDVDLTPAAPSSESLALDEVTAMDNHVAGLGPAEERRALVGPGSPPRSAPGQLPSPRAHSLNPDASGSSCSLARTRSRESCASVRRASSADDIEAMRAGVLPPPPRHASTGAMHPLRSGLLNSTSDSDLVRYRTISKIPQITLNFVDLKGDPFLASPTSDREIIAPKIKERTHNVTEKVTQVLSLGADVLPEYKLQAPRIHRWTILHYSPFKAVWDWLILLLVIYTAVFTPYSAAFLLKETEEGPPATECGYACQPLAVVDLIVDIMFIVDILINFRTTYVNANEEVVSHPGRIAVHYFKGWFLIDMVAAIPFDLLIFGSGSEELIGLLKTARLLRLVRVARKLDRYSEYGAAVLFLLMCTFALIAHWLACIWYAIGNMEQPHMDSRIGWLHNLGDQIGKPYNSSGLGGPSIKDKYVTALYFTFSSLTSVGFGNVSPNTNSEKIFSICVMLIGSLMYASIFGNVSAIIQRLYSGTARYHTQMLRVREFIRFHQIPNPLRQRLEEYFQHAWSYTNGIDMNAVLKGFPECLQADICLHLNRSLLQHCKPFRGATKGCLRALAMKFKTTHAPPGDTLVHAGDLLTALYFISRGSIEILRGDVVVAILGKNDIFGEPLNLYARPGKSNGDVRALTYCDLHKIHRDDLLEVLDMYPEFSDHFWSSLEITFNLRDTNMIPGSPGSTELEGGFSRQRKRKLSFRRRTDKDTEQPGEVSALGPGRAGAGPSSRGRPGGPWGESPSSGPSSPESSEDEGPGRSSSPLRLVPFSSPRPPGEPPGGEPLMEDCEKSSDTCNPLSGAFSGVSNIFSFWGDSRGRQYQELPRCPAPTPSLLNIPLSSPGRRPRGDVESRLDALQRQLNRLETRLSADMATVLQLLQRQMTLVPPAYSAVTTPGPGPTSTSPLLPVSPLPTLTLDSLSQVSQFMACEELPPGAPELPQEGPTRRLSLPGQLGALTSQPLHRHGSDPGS
T5 sequence (P11712 whole entry): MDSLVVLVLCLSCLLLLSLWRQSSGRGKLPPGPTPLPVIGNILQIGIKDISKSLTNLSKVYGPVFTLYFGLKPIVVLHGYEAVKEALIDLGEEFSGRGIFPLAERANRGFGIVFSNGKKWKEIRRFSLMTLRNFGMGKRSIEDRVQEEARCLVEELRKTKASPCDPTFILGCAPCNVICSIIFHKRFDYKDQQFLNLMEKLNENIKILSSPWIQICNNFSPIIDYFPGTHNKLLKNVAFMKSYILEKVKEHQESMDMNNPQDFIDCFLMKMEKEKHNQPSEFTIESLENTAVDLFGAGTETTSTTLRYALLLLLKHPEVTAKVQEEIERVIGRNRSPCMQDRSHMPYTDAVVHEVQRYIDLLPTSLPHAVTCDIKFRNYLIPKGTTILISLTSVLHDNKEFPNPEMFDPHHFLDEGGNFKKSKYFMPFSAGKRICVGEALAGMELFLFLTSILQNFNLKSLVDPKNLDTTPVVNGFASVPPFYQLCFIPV
T4 sequence (P08684 whole entry): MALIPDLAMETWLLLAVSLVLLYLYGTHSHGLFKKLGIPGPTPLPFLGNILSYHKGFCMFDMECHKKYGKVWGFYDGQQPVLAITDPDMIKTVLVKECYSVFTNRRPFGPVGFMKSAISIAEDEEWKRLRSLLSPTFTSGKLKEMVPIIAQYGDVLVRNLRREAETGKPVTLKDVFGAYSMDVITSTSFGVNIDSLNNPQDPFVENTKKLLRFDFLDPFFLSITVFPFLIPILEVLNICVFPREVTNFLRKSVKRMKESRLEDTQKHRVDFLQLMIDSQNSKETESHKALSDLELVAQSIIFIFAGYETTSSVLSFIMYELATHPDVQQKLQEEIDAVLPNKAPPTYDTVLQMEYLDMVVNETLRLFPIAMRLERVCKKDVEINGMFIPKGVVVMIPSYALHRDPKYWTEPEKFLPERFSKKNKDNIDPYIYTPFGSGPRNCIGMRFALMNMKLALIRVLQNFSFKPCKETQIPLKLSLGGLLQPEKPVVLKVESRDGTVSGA
T2 sequence (P10635 whole entry): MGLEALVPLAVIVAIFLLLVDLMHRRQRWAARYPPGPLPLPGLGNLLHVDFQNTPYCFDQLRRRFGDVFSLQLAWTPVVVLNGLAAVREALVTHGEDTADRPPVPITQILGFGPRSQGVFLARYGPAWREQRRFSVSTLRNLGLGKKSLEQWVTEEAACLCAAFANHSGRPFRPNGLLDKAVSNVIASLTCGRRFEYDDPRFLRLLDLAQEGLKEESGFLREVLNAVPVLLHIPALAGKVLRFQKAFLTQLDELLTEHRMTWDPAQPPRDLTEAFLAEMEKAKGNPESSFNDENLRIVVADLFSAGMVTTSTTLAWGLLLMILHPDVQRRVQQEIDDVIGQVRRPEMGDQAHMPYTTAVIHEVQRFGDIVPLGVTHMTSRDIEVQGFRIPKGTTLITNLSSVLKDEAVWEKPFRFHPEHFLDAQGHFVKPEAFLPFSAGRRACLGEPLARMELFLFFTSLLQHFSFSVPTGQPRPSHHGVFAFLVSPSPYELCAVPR

Compound	IC50 [5] [nM]	further results
CC(C)(O)Cn1cc(-c2nc([C@@](C)(c3ccc(-c4cnc(N)nc4)cc3)C3CC3)no2)cn1	20	IC50 [1]: 1500 nM; IC50 (Cytochrome P450 2D6 [2]): > 30000 nM; IC50 [3]: 2.1 nM; IC50 (Cytochrome P450 3A4 [4]): > 30000 nM; inhibition at 11 µM (hERG (KCNH2)): 16%; solubility thermodynamic at 24 h [6]: 32 µg/mL (≈ 71.8 µM); hepatic extraction ratio at 1 h, 1 µM [7]: 0.24; IC50 (Cytochrome P450 2C9 [8]): 4000 nM
CN(C)C(=O)Cn1cc(-c2nc(C3(c4ccc(-c5cnc(N)nc5)cc4)CCC3)no2)cn1	81	IC50 [3]: 3.6 nM; solubility thermodynamic at 24 h [6]: 20 µg/mL (≈ 45 µM); inhibition (INH) (Cytochrome P450 2D6 [9]): Not Active; inhibition (INH) (Cytochrome P450 2C9 [10]): Not Active
Cn1cc(-c2nc(C3(c4ccc(-c5cnc(N)nc5)cc4)CCC3)no2)cn1	–	solubility thermodynamic at 24 h [6]: 0.03 µg/mL (≈ 0.0803 µM)
Nc1ncc(-c2ccc(C3(c4noc(-c5cccnn5)n4)CCC3)cc2)cn1	400	–
Nc1ncc(-c2ccc(C3(c4noc(-c5cnccn5)n4)CCC3)cc2)cn1	360	–
CCNc1nc(C2(c3ccc(-c4cnc(N)nc4)cc3)CCC2)no1	460	–
CNc1ncc(-c2ccc([C@](C)(c3noc(-c4cnn(CC(=O)N(C)C)c4)n3)C3CC3)cc2)cn1	30	IC50 [3]: 2.9 nM
CS(=O)(=O)Nc1nc(C2(c3ccc(-c4cnc(N)nc4)cc3)CCC2)no1	> 5000	–
Cn1cc(-c2nc(C(C)(C)c3ccc(-c4cnc(N)nc4)cc3)no2)cn1	93	–
Nc1ncc(-c2ccc(C3(c4noc(-c5cn[nH]c5)n4)CCC3)cc2)cn1	110	solubility thermodynamic at 24 h [6]: 0.4 µg/mL (≈ 1.11 µM)
Cn1cc(-c2nc([C@@](C)(c3ccc(-c4cnc(N)nc4)cc3)C3CCC3)no2)cn1	91	–
NCCn1cc(-c2nc(C3(c4ccc(-c5cnc(N)nc5)cc4)CCC3)no2)cn1	240	–
Cn1cc(-c2nc([C@@](C)(c3ccc(-c4cnc(N)nc4)cc3)C3CC3)no2)cn1	15	–
Nc1ncc(-c2ccc(C3(c4noc(-c5c[nH]nn5)n4)CCC3)cc2)cn1	2100	–
CN(C)C(=O)Cn1cc(-c2nc([C@@](C)(c3ccc(-c4ccc(N)nc4)cc3)C3CC3)no2)cn1	66	–
Cn1cc(-c2nc(Cc3ccc(-c4cnc(N)nc4)cc3)no2)cn1	> 5000	IC50 [3]: > 1000 nM
CC(C)C(c1ccc(-c2cnc(N)nc2)cc1)c1noc(-c2cnn(C)c2)n1 (racemic)	190	–
Nc1ncc(-c2ccc(C3(c4noc(-c5cscn5)n4)CCC3)cc2)cn1	200	–
Nc1ncc(-c2ccc(C3(c4noc(-c5ccc[nH]c5=O)n4)CCC3)cc2)cn1	> 5000	–
CCNc1ncc(-c2ccc(C(C)(c3noc(-c4cnn(CC(=O)N(C)C)c4)n3)C3CC3)cc2)cn1 (racemic)	1000	–
Nc1ncc(-c2ccc(C3(c4noc(-c5ccncn5)n4)CCC3)cc2)cn1	820	–
CC(C)[C@](C)(c1ccc(-c2cnc(N)nc2)cc1)c1noc(-c2cnn(C)c2)n1	33	–

Compound	IC50 [5] [nM]	further results
CC(C)(O)Cn1cc(-c2nc(C3(c4ccc(-c5cnc(N)nc5)cc4)CCC3)no2)cn1	–	IC50 (Cytochrome P450 2D6 [2]): 3000 nM; IC50 (Cytochrome P450 3A4 [4]): > 30000 nM; inhibition at 11 µM (hERG (KCNH2)): 51%; solubility thermodynamic at 24 h [6]: 3.1 µg/mL (≈ 7.18 µM); IC50 (Cytochrome P450 2C9 [8]): 6000 nM
Nc1ncc(-c2ccc(C3(c4noc(-c5ccnnc5)n4)CCC3)cc2)cn1	240	–
Nc1ncc(-c2ccc(C3(c4noc(-c5cccnc5)n4)CCC3)cc2)cn1	250	–
CN(C)CCn1cc(-c2nc([C@@](C)(c3ccc(-c4cnc(N)nc4)cc3)C3CC3)no2)cn1	14	IC50 (Cytochrome P450 2D6 [2]): 10000 nM; IC50 (Cytochrome P450 3A4 [4]): > 30000 nM; inhibition at 11 µM (hERG (KCNH2)): 31%; solubility thermodynamic at 24 h [6]: > 1100 µg/mL; hepatic extraction ratio at 1 h, 1 µM [7]: 0.4; IC50 (Cytochrome P450 2C9 [8]): > 30000 nM
CC(C)[C@@](C)(c1ccc(-c2cnc(N)nc2)cc1)c1noc(-c2cnn(C)c2)n1	360	–
CC(C)Nc1ncc(-c2ccc([C@](C)(c3noc(-c4cnn(CC(=O)N(C)C)c4)n3)C3CC3)cc2)cn1	> 50000	IC50 [3]: > 1000 nM
Cn1cc(-c2nc([C@](C)(c3ccc(-c4cnc(N)nc4)cc3)C3CC3)no2)cn1	350	–
Nc1ncc(-c2ccc(C3(c4noc(-c5cc[nH]n5)n4)CCC3)cc2)cn1	160	–
COCCn1cc(-c2nc(C3(c4ccc(-c5cnc(N)nc5)cc4)CCC3)no2)cn1	–	solubility thermodynamic at 24 h [6]: 9.3 µg/mL (≈ 22.3 µM)
Cn1cc(-c2nc(C3(c4ccc(-c5cnc(N)nc5)cc4)CC3)no2)cn1	2200	–
Nc1ncc(-c2ccc(C3(c4noc(-c5cocn5)n4)CCC3)cc2)cn1	310	–
CN(C)CCn1cc(-c2nc(C3(c4ccc(-c5cnc(N)nc5)cc4)CCC3)no2)cn1	47	IC50 (Cytochrome P450 2D6 [2]): 10000 nM; inhibition (INH) (Cytochrome P450 3A4 [11]): Not Active; solubility thermodynamic at 24 h [6]: 270 µg/mL (≈ 627 µM); IC50 (Cytochrome P450 2C9 [8]): 7000 nM
Nc1ncc(-c2ccc(C3(c4noc(-c5nc[nH]n5)n4)CCC3)cc2)cn1	2700	–
Nc1ncc(-c2ccc(C3(c4noc(-c5ccccc5)n4)CCC3)cc2)cn1	470	–
Nc1ncc(-c2ccc(C3(c4noc(-c5c[nH]cn5)n4)CCC3)cc2)cn1	270	–
CC(C)C(C)(c1ccc(-c2cnc(N)nc2)cc1)c1noc(-c2cnn(C)c2)n1 (racemic)	46	–
Nc1ncc(-c2ccc(C3(c4noc(-c5cnn(CC(=O)O)c5)n4)CCC3)cc2)cn1	> 5000	IC50 [3]: 18 nM
Cn1cc(-c2nc(C3(c4ccc(-c5cnc(N)nc5)cc4)CC(C)(C)C3)no2)cn1	1500	–
Nc1ncc(-c2ccc(C3(c4noc(-c5cncnc5)n4)CCC3)cc2)cn1	340	–
CN(C)C(=O)Cn1cc(-c2nc([C@@](C)(c3ccc(-c4cnc(N)cn4)cc3)C3CC3)no2)cn1	73	–
Cn1cc(-c2nc([C@](C)(c3ccc(-c4cnc(N)nc4)cc3)C3CCC3)no2)cn1	3200	–
